Measured values reported in PubChem BioAssay AID493187 (Sanford-Burnham Center for Chemical Genomics, 2011).
About 190 (0.056%) of roughly 340,000 compounds were called active.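 How the source made its calls: active means activation of 40% or more at 20 µM, a change of -40% or lower; inactive means the rest.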 Only a selection was taken, and actives are over-represented in it overall.

These compounds were tested against Hexokinase HKDC1 (Homo sapiens) (UniProt Q2TB90) (assay: HKDC1 hexokinase activators, primary screen, biochemical, fluorescence, uHTS (AID 493187)). Settings: recombinant HKDC1, G6PDH/diaphorase resazurin fluorescence; at 20 µM; active compounds read low.
Chain of Hexokinase HKDC1 (Homo sapiens) (Q2TB90 whole entry, looked up): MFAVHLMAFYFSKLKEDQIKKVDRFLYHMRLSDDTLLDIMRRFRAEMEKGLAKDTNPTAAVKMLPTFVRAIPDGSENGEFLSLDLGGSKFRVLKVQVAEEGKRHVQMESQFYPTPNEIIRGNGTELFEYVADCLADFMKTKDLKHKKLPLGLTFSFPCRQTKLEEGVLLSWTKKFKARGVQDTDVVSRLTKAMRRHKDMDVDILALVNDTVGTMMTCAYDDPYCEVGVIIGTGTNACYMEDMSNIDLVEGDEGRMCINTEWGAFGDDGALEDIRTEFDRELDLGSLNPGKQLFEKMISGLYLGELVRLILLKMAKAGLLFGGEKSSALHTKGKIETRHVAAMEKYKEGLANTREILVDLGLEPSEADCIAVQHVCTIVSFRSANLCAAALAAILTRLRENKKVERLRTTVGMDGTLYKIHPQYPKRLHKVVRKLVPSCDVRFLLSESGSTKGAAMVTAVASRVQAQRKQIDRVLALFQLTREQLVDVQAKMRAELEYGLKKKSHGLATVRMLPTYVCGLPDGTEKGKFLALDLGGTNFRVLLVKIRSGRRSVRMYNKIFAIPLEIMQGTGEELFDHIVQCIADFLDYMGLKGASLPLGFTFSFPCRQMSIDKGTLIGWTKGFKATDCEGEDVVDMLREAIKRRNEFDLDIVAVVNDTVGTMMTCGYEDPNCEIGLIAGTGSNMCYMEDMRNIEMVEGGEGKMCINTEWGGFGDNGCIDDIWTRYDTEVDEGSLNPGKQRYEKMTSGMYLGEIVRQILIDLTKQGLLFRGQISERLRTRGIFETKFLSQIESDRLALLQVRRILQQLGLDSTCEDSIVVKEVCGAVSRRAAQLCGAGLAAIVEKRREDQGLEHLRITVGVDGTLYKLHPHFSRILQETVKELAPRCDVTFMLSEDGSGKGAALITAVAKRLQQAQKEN
Method in brief: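 Signal: coupled resazurin-to-resorufin fluorescence, Ex 525/Em 613 nm. Test system: in-house human HKDC1 enzyme, G6PDH and diaphorase coupling enzymes. Quantity: HKDC1 5 µg/mL. Timing: 90 min reaction at room temperature, dark.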
`CC(=O)OC1C2(CC3N4C(=O)C5(CO)SSC4(CC31O)C(=O)N5C)OC(C)C(C)(C)C2=O` (stereo unspecified) was tested, and the activity change, negative = activation was -42.1% (active).
